One may read the inhibition as the relative decrease from the control value, in per cent. The IC50 is the concentration needed to halve the response being measured. Read a high IC50 as weaker potency. By MIC is commonly meant the lowest concentration found to suppress growth.

For assay [1], the target named is T1, Cell division protein FtsZ (Staphylococcus aureus) (UniProt P0A031).
T1 sequence (whole entry): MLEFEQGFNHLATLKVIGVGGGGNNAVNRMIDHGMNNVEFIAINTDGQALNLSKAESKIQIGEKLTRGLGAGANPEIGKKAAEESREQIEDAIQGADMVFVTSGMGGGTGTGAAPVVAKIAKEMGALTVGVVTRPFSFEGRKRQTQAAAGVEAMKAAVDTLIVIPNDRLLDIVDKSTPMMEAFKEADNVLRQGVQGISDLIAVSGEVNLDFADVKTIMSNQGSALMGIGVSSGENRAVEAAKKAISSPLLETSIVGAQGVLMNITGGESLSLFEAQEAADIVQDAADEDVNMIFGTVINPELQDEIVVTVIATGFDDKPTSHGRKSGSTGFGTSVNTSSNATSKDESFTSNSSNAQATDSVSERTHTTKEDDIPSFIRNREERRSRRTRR
As to the kind of experiment: Inhibition of Staphylococcus aureus N-terminal 6His-tagged FtsZ polymerization expressed in Escherichia coli BL21 (DE3) assessed as reduced strands at 100 uM in presence of GTP by TEM analysis. The method in brief:
(§1)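 Purified S. aureus FtsZ was incubated with GTP and compound at 0, 50 or 100 µM. Filaments were then imaged by transmission electron microscopy.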

For assay [2], the target named is T1, Cell division protein FtsZ (Staphylococcus aureus). Description: Inhibition of Staphylococcus aureus N-terminal 6His-tagged FtsZ polymerization expressed in Escherichia coli BL21 (DE3) at 50 uM relative to control. The method in brief: (§2)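 Purified S. aureus FtsZ polymerization with GTP, followed as light scattering (absorbance 600 nm) over time. Compound was tested at 12.5–100 µM against a 1% DMSO vehicle, and inhibition was read at 500 s. Triplicate.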

Assay [3] shares this target. As to the kind of experiment: Inhibition of Staphylococcus aureus N-terminal 6His-tagged FtsZ GTPase expressed in Escherichia coli BL21 (DE3) at 100 uM.
Assay [4] has the same target. As to the kind of experiment: Inhibition of Staphylococcus aureus N-terminal 6His-tagged FtsZ polymerization expressed in Escherichia coli BL21 (DE3) assessed as thin strands at 100 uM in presence of GTP by TEM analysis. In a few lines: as §1
For assay [5] the target is unchanged. Description: Inhibition of Staphylococcus aureus N-terminal 6His-tagged FtsZ polymerization expressed in Escherichia coli BL21 (DE3) at 25 uM relative to control. In a few lines: as §2
Assay [6] concerns Staphylococcus aureus. As to the kind of experiment: Antibacterial activity against Staphylococcus aureus ATCC BAA-41 at […] after 24 hrs by time kill assay. The format is functional, organism-based. The method in brief: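 Time-kill assay. S. aureus BAA-41 was grown in CA-MH broth to mid-log phase (OD595 0.8), then diluted to 5×10^5 CFU/mL. […] Samples were taken at 0–24 h and plated on drug-free CA-MH agar for 24 h. Triplicates.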

Assay [7] has as its system Staphylococcus aureus. As to the kind of experiment: Synergistic antibacterial activity against Staphylococcus aureus ATCC BAA-41 at 1 to 16 times MIC in presence of methicillin after 21 hrs by time kill assay. The format is functional, organism-based. The method in brief: (§3)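 Colony of strain grown 16 h in CA-MH broth at 37 °C with shaking, diluted 100-fold and grown to mid-log (OD595 0.8), then set at 5×10^5 CFU/mL. […] Sampled at 0, 2.5, 5, 7.5, 21, 24 h, diluted and plated on drug-free CA-MH agar, 24 h at 37 °C; triplicates.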

Assay [8] deals with T1, Cell division protein FtsZ (Staphylococcus aureus). Description: Inhibition of Staphylococcus aureus N-terminal 6His-tagged FtsZ polymerization expressed in Escherichia coli BL21 (DE3) at 100 uM relative to control. The method in brief:
as §2

The target is the same in assay [9]. As to the kind of experiment: Inhibition of Staphylococcus aureus N-terminal 6His-tagged FtsZ polymerization expressed in Escherichia coli BL21 (DE3) assessed as reduction in filament formation in presence of GTP by TEM analysis. In a few lines: as §1
Assay [10] shares this target. Description: Inhibition of Staphylococcus aureus N-terminal 6His-tagged FtsZ polymerization expressed in Escherichia coli BL21 (DE3) assessed as short strands at 100 uM in presence of GTP by TEM analysis. The method in brief:
as §1

Assay [11] has the same target. As to the kind of experiment: Inhibition of Staphylococcus aureus N-terminal 6His-tagged FtsZ polymerization expressed in Escherichia coli BL21 (DE3). In a few lines:
as §2

Assay [12] has the same target. As to the kind of experiment: Inhibition of Staphylococcus aureus N-terminal 6His-tagged FtsZ polymerization expressed in Escherichia coli BL21 (DE3) assessed as single strands at 100 uM in presence of GTP by TEM analysis. In a few lines: as §1
Assay [13] deals with Staphylococcus aureus. As to the kind of experiment: Synergistic bactericidal activity against Staphylococcus aureus ATCC BAA-41 at 1 to 16 times MIC in presence of methicillin up to 24 hrs by time kill assay. The format is functional, organism-based. The method in brief:
as §3

Assay [14] relates to L929. As to the kind of experiment: Cytotoxicity against mouse L929 cells by MTS assay. Format: cell-based. In a few lines:
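MTS assay on L929 mouse fibroblasts; IC50 reported as the average of three independent measurements.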
On the technique in general: Formazan colour is commonly taken as a measure of viable cells.

The target of assay [15] is T1, Cell division protein FtsZ (Staphylococcus aureus). Description: Inhibition of Staphylococcus aureus N-terminal 6His-tagged FtsZ GTPase expressed in Escherichia coli BL21 (DE3) at 50 uM relative to control.
The subject of assay [16] is Staphylococcus aureus. Description: Antibacterial activity against Staphylococcus aureus ATCC 29213 by broth microdilution assay. Format: functional. The method in brief:
(§4)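 Broth microdilution per CLSI guidelines; compounds dissolved in DMSO; single agents tested; growth inhibition read by eye; run in duplicate (table footnote states at least triplicates).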

The target in assay [17] is T1, Cell division protein FtsZ (Staphylococcus aureus). As to the kind of experiment: Inhibition of Staphylococcus aureus N-terminal 6His-tagged FtsZ GTPase expressed in Escherichia coli BL21 (DE3) at 30 uM relative to control.
Assay [18] has as its system Escherichia coli. Description: Antibacterial activity against Escherichia coli ATCC 25922 by broth microdilution assay. The format is functional. In a few lines: as §4
On the technique in general: Broth dilution looks for growth in wells or tubes with falling amounts of substance.

In assay [19] the target is T1, Cell division protein FtsZ (Staphylococcus aureus). As to the kind of experiment: Inhibition of Staphylococcus aureus N-terminal 6His-tagged FtsZ GTPase expressed in Escherichia coli BL21 (DE3) at 100 uM relative to control.
Assay [20] in a line: Selective index, ratio of IC50 for mouse L929 cells to MIC for Staphylococcus aureus ATCC 29213. The method in brief: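 Selectivity index calculated as L929 IC50 (μM) divided by S. aureus MIC (μM).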
The test system of assay [21] is Staphylococcus aureus. As to the kind of experiment: Bactericidal activity against Staphylococcus aureus ATCC BAA-41 assessed as log reduction in bacterial growth at 2 to 4 times MIC up to 7 hrs by time kill assay. Format: functional. In a few lines: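 Mid-log S. aureus BAA-41 culture (OD595 0.8) diluted to 5×10^5 CFU/mL in CA-MH broth. […] Incubated at 37 °C with shaking at 250 rpm, sampled at 0, 2.5, 5, 7.5, 21 and 24 h, and plated on drug-free CA-MH agar for 24 h at 37 °C to count viable cells; triplicates.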

Molecules are shown by their SMILES. In brackets after ≈: the same amount, converted by molar mass. Activity calls are given as the source filed them. The rule behind the calls is not given here.

In the case of `CCCCCCCCCNc1ccc(F)c(C(N)=O)c1F`, the inhibition result in assay [1], in [4], in assay [10] and in assay [12] was “Active” each time. Further, the inhibition is 39% in [2]; 34% in assay [5]; 47% in [8]; “Dose-dependent effect” in assay [9]; “Dose-dependent effect” in assay [11]. Moreover, in [3], the inhibition result was “inactive”. For the same compound, in assay [6], the outcome was inactive. The outcome in [7] and in [13] was Active.
The compound `NC(=O)c1c(F)ccc(OCc2nc3cc(Cl)cnc3s2)c1F` registered a concentration for half-maximal inhibition (IC50) in [14] of more than 100 µM. The figures for the inhibition in [15], in assay [17] and in [19] were -29%, -47% and -15%, respectively. For the same compound, the MIC in assay [16] was 1.6 µM (≈ 0.569 µg/mL); in assay [18], more than 64 µg/mL. The outcome in assay [6], in [7] and in assay [13] was Active. Besides, the inhibition entry in assay [8] is “Active”. In addition, the “Selectivity Index” value in assay [20] is more than 63. For the same compound, the log(activity) in [21] is more than 4.

The values above are taken from ChEMBL document CHEMBL4330069, “Boosting the efficacy of anti-MRSA β-lactam antibiotics via an easily accessible, non-cytotoxic and orally bioavailable FtsZ inhibitor” (Eur J Med Chem, 2019).
